Test results as given in ChEMBL document CHEMBL4393718, “Synthesis, biological evaluation and computational study of novel isoniazid containing 4H-Pyrimido[2,1-b]benzothiazoles derivatives” (2019).
Converted amounts (≈) assume the structure as drawn.

How the values were obtained:
Type in all cases: functional
Bacillus cereus [1] = assay: Activity index, ratio of IZ for test compound to IZ for streptomycin for antimicrobial activity against Bacillus cereus MTCC 8558 incubated for 24 hrs by well diffusion method
How it was run: (§1)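 Well diffusion on nutrient agar plates. The activity index is the mean inhibition zone of the derivative divided by the inhibition zone of the standard antibiotic.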

Micrococcus luteus [2] = assay: Antimicrobial activity against Micrococcus luteus MTCC 11948 incubated for 24 hrs by well diffusion method
How it was run: (§2)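 Well diffusion assay on nutrient agar plates. The read-out is the mean inhibition zone diameter in mm.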

Escherichia coli [3] = assay: Antimicrobial activity against Escherichia coli MTCC 1610 incubated for 24 hrs by well diffusion method; how it was run: as §2
[4] = system: Mycobacterium tuberculosis; assay: Antitubercular activity against Mycobacterium tuberculosis H37Rv assessed as reduction in viable colony forming unit at 1000 ug/ml incubated for 42 days by Lowensteine-Jensen method relative to control
How it was run: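 H37Rv cultured on Lowenstein-Jensen medium with compound or untreated control; colony forming units counted on the L-J medium. Percent inhibition = (Cc − Ct)/Cc × 100, where c is control and t is test.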

Klebsiella aerogenes [5] = assay: Activity index, ratio of IZ for test compound to IZ for streptomycin for antimicrobial activity against Enterobacter aerogenes MTCC 8558 incubated for 24 hrs by well diffusion method; how it was run: as §1
Escherichia coli [6] = assay: Activity index, ratio of IZ for test compound to IZ for streptomycin for antimicrobial activity against Escherichia coli MTCC 1610 incubated for 24 hrs by well diffusion method; how it was run: as §1
Bacillus cereus [7] = assay: Antimicrobial activity against Bacillus cereus MTCC 8558 incubated for 24 hrs by well diffusion method; how it was run: as §2
Klebsiella aerogenes [8] = assay: Antimicrobial activity against Enterobacter aerogenes MTCC 8558 incubated for 24 hrs by well diffusion method; how it was run: as §2
[9] = system: Mycobacterium tuberculosis; assay: Antitubercular activity against Mycobacterium tuberculosis H37Rv assessed as viable colony forming unit at 1000 ug/ml incubated for 42 days by Lowensteine-Jensen method (reference value: 123 CFU)
[10] = system: Mycobacterium tuberculosis; assay: Antitubercular activity against Mycobacterium tuberculosis H37Rv incubated for 42 days by Lowensteine-Jensen method
Micrococcus luteus [11] = assay: Activity index, ratio of IZ for test compound to IZ for streptomycin for antimicrobial activity against Micrococcus luteus MTCC 11948 incubated for 24 hrs by well diffusion method; how it was run: as §1

Row | SMILES | Activity_index (Bacillus cereus [1]) | inhibition zone (IZ) (Micrococcus luteus [2]) [mm] | inhibition zone (IZ) (Escherichia coli [3]) [mm] | inhibition at 1000 µg/mL [4] [%] | Activity_index (Klebsiella aerogenes [5]) | Activity_index (Escherichia coli [6]) | inhibition zone (IZ) (Bacillus cereus [7]) [mm] | inhibition zone (IZ) (Klebsiella aerogenes [8]) [mm] | Activity [9] [CFU] | MIC [10] [µg/mL] | Activity_index (Micrococcus luteus [11])
1 | CC1=C(C(=O)NNC(=O)c2ccncc2)C(c2ccccn2)N2C(=N1)Sc1cc(OC(F)(F)F)ccc12 (stereo unspecified) | 0.792 | 18 | 19 | 79.7 | 0.917 | 0.792 | 19 | 22 | 25 | 6.25 (≈ 11.9 µM) | 0.75
2 | CC1=C(C(=O)NNC(=O)c2ccncc2)C(c2ccccn2)N2C(=N1)Sc1cc(Br)ccc12 (stereo unspecified) | 0.75 | 15 | 19 | 73.2 | 0.833 | 0.792 | 18 | 20 | 33 | 62.5 (≈ 120 µM) | 0.625
3 | CC1=C(C(=O)NNC(=O)c2ccncc2)C(c2ccccn2)N2C(=N1)Sc1cc(C)c(C)cc12 (stereo unspecified) | 0.792 | 19 | 15 | 82.1 | 0.792 | 0.625 | 19 | 19 | 22 | 12.5 (≈ 26.6 µM) | 0.792
4 | CN[C@@H]1[C@H](O[C@H]2[C@H](O[C@H]3[C@H](O)[C@@H](O)[C@H](N=C(N)N)[C@@H](O)[C@@H]3N=C(N)N)O[C@@H](C)[C@]2(O)C=O)O[C@@H](CO)[C@H](O)[C@H]1O [STREPTOMYCIN] | – | 24 | 24 | – | – | – | 24 | 24 | – | – | –
5 | CC1=C(C(=O)NNC(=O)c2ccncc2)C(c2ccccn2)N2C(=N1)Sc1cc(F)ccc12 (stereo unspecified) | 0.5 | 19 | 24 | 80.5 | 0.792 | 1 | 12 | 19 | 24 | 25 (≈ 54.3 µM) | 0.792
6 | COc1cccc2c1N1C(=NC(C)=C(C(=O)NNC(=O)c3ccncc3)C1c1ccccn1)S2 (stereo unspecified) | 1.083 | 17 | 17 | 50.4 | 0.958 | 0.708 | 26 | 23 | 61 | 125 (≈ 265 µM) | 0.708
7 | CC1=C(C(=O)NNC(=O)c2ccncc2)C(c2ccccn2)N2C(=N1)Sc1cc([N+](=O)[O-])ccc12 (stereo unspecified) | 1 | 14 | 16 | 56.9 | 0.708 | 0.667 | 24 | 17 | 53 | 250 (≈ 513 µM) | 0.583
8 | CC1=C(C(=O)NNC(=O)c2ccncc2)C(c2ccccn2)N2C(=N1)Sc1cc(C)ccc12 (stereo unspecified) | 0.792 | 19 | 21 | 54.5 | 0.625 | 0.875 | 19 | 15 | 56 | 500 (≈ 1100 µM) | 0.792
9 | CC1=C(C(=O)NNC(=O)c2ccncc2)C(c2ccccn2)N2C(=N1)Sc1cccc(Cl)c12 (stereo unspecified) | 0.667 | 17 | 22 | 81.3 | 0.75 | 0.917 | 16 | 18 | 23 | 50 (≈ 105 µM) | 0.708
10 | CC1=C(C(=O)NNC(=O)c2ccncc2)C(c2ccccn2)N2C(=N1)Sc1cc(O)ccc12 (stereo unspecified) | 1 | 16 | 24 | 68.3 | 0.833 | 1 | 24 | 20 | 39 | 100 (≈ 218 µM) | 0.667
11 | CC1=C(C(=O)NNC(=O)c2ccncc2)C(c2ccccn2)N2C(=N1)Sc1cc(Cl)ccc12 (stereo unspecified) | 0.708 | 16 | 18 | 71.5 | 0.667 | 0.75 | 17 | 16 | 35 | 125 (≈ 262 µM) | 0.667
12 | NNC(=O)c1ccncc1 [ISONIAZID] | – | – | – | 99.2 | – | – | – | – | 1 | 0.2 (≈ 1.46 µM) | –
13 | COc1ccc2c(c1)SC1=NC(C)=C(C(=O)NNC(=O)c3ccncc3)C(c3ccccn3)N12 (stereo unspecified) | 0.625 | 22 | 15 | 49.6 | 0.917 | 0.625 | 15 | 22 | 62 | 500 (≈ 1060 µM) | 0.917
14 | CC1=C(C(=O)NNC(=O)c2ccncc2)C(c2ccccn2)N2C(=N1)Sc1ccccc12 (stereo unspecified) | 0.917 | 20 | 13 | 69.9 | 0.792 | 0.542 | 22 | 19 | 37 | 125 (≈ 282 µM) | 0.833
15 | CC1=C(C(=O)NNC(=O)c2ccncc2)C(c2ccccn2)N2C(=N1)Sc1cccc(C)c12 (stereo unspecified) | 0.958 | 23 | 17 | 47.1 | 0.958 | 0.708 | 23 | 23 | 65 | 1000 (≈ 2190 µM) | 0.958
16 | CCOc1ccc2c(c1)SC1=NC(C)=C(C(=O)NNC(=O)c3ccncc3)C(c3ccccn3)N12 (stereo unspecified) | 0.75 | 23 | 13 | 63.4 | 1.042 | 0.542 | 18 | 25 | 45 | 62.5 (≈ 128 µM) | 0.958
